Data reported in publication PMC7660780 (Journal of the American Heart Association: Cardiovascular …, 2020).
In brackets after ≈: the same amount, converted by molar mass. Several values for one entry are separate records, joined by “and”; a condition that tells them apart may be missing. Equal entries are not always repeated. Entries after “also recorded” stand apart in the source; their conditions may differ.

Legend:
Type in all cases: in vivo, human
[1] = Safety measures in patients with stable CAD receiving aspirin; settings: stable CAD on aspirin
Method in brief: (§1)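 The trial was double-blind, placebo-controlled and dose-escalating. In each cohort, 2 sentinels were dosed, then 5 more were randomized 4:1 to drug or placebo. Each received a single weight-based SC deltoid injection of 0.18–0.52 mL, followed by 15 min gentle pressure. Injection site checks, platelet counts, laboratory tests and clinical assessments ran at set times through 24 h and at 7 days. Adverse events were graded by CTCAE.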

[2] = test system: ADP‐induced platelet aggregation (20 μmol/L); assay: Ex vivo inhibition of ADP-induced platelet aggregation; settings: healthy volunteers
Method in brief: (§2)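 Each participant got a single SC deltoid dose. Blood was drawn at baseline and at set times to 24 h into PPACK (100 μmol/L final). PRP was spun at 600 g or 300 g for 5 min at RT, and PPP at 2000 g for 9 min. High PRP counts were lowered with PPP. Turbidometric aggregation used 20 μmol/L ADP. IPA is the % fall in primary slope (≥15 s, 0.5 s sampling) versus the baseline sample, reported as mean±SD.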

[3] = RUC‐4 whole blood levels by LC-MS/MS; settings: dose‐expansion group 0.075 mg/kg SC
[4] = test system: ADP‐induced platelet aggregation (20 μmol/L); assay: Population pharmacodynamic model; settings: for IC50: value ± spread as printed in pharmacokinetic data section
[5] = Population pharmacokinetic model
[6] = test system: ADP‐induced platelet aggregation (20 μmol/L)
Method in brief: as §2

[7] = Safety and tolerability, summary statements over the whole study
Method in brief: as §1

[8] = test system: ADP‐induced platelet aggregation (20 μmol/L); assay: Ex vivo inhibition of ADP-induced platelet aggregation; settings: for IPA Mean (SD): 15 min post-dose; for IPA of the 1 participant who did not achieve the BED: 0.075 mg/kg SC dose escalation
[9] = Safety measures in healthy volunteers; settings: HVs
Method in brief: as §1

[10] = dose escalation 0.04 mg/kg (n=2)
[11] = dose escalation 0.05 mg/kg (n=6)
[12] = dose escalation 0.075 mg/kg (n=6)
[13] = dose expansion 0.075 mg/kg (n=12)
[14] = 0.075 mg/kg SC, HVs and patients with stable CAD taking aspirin
[15] = stable CAD on aspirin, 0.075 mg/kg SC, dose escalation

SMILES: NCC(=O)Nc1cncc(-c2nn3c(=O)cc(N4CCNCC4)nc3s2)c1 [RUC‐4]
- No. of TESAEs [1, 10]: 0
- Patients reporting a TEAE of bruising at the injection site [1, 10]: 0 (0.0) n (%)
- Patients reporting a non‐AE bruising at the injection site event [1, 10]: 0 (0.0) n (%)
- Patients reporting at least 1 bleeding AE [1, 10]: 0 (0.0) n (%)
- Patients reporting at least 1 injection site reaction AE [1, 10]: 0 (0.0) n (%)
- Patients reporting at least 1 related TEAE with CTCAE grade ≥3 [1, 10]: 0 (0.0) n (%)
- non‐AE bruising at the injection site, Grade 1 [1, 10]: 0 (0.0) n (%)
- non‐AE bruising at the injection site, Grade 2 [1, 10]: 0 (0.0) n (%)
- No. of TESAEs [1, 11]: 0
- Patients reporting a TEAE of bruising at the injection site [1, 11]: 0 (0.0) n (%)
- Patients reporting a non‐AE bruising at the injection site event [1, 11]: 2 (33.3) n (%)
- Patients reporting at least 1 bleeding AE [1, 11]: 0 (0.0) n (%)
- Patients reporting at least 1 injection site reaction AE [1, 11]: 0 (0.0) n (%)
- Patients reporting at least 1 related TEAE with CTCAE grade ≥3 [1, 11]: 0 (0.0) n (%)
- non‐AE bruising at the injection site, Grade 1 [1, 11]: 2 (33.3) n (%)
- non‐AE bruising at the injection site, Grade 2 [1, 11]: 0 (0.0) n (%)
- No. of TESAEs [1, 12]: 0
- Patients reporting a TEAE of bruising at the injection site [1, 12]: 0 (0.0) n (%)
- Patients reporting a non‐AE bruising at the injection site event [1, 12]: 4 (66.7) n (%)
- Patients reporting at least 1 bleeding AE [1, 12]: 0 (0.0) n (%)
- Patients reporting at least 1 injection site reaction AE [1, 12]: 0 (0.0) n (%)
- Patients reporting at least 1 related TEAE with CTCAE grade ≥3 [1, 12]: 0 (0.0) n (%)
- non‐AE bruising at the injection site, Grade 1 [1, 12]: 4 (66.7) n (%)
- non‐AE bruising at the injection site, Grade 2 [1, 12]: 0 (0.0) n (%)
- No. of TESAEs [1, 13]: 0
- Patients reporting a TEAE of bruising at the injection site [1, 13]: 0 (0.0) n (%)
- Patients reporting a non‐AE bruising at the injection site event [1, 13]: 5 (41.7) n (%)
- Patients reporting at least 1 bleeding AE [1, 13]: 0 (0.0) n (%)
- Patients reporting at least 1 injection site reaction AE [1, 13]: 0 (0.0) n (%)
- Patients reporting at least 1 related TEAE with CTCAE grade ≥3 [1, 13]: 0 (0.0) n (%)
- non‐AE bruising at the injection site, Grade 1 [1, 13]: 5 (41.7) n (%)
- non‐AE bruising at the injection site, Grade 2 [1, 13]: 0 (0.0) n (%)
- No. of TESAEs ([1]; total RUC‐4 0.075 mg/kg (n=18)): 0
- Patients reporting a TEAE of bruising at the injection site ([1]; total RUC‐4 0.075 mg/kg (n=18)): 0 (0.0) n (%)
- Patients reporting a non‐AE bruising at the injection site event ([1]; total RUC‐4 0.075 mg/kg (n=18)): 9 (50.0) n (%)
- Patients reporting at least 1 bleeding AE ([1]; total RUC‐4 0.075 mg/kg (n=18)): 0 (0.0) n (%)
- Patients reporting at least 1 injection site reaction AE ([1]; total RUC‐4 0.075 mg/kg (n=18)): 0 (0.0) n (%)
- Patients reporting at least 1 related TEAE with CTCAE grade ≥3 ([1]; total RUC‐4 0.075 mg/kg (n=18)): 0 (0.0) n (%)
- non‐AE bruising at the injection site, Grade 1 ([1]; total RUC‐4 0.075 mg/kg (n=18)): 9 (50.0) n (%)
- non‐AE bruising at the injection site, Grade 2 ([1]; total RUC‐4 0.075 mg/kg (n=18)): 0 (0.0) n (%)
- IPA mean±SD ([2]; 0.05 mg/kg SC (n=6), 15 minutes): 71.8%±15.0%
- return of IPA toward baseline ([2]; 0.075 mg/kg SC): ≤ 4 h
- IPA mean±SD ([2]; 0.075 mg/kg SC (n=6), 15 minutes, 0.075 mg/kg): 84.7%±16.7% and 84.7%
- IPA median ([2]; 0.075 mg/kg SC, 15 minutes): 88.0%
- IPA of the individual participants not achieving the BED ([2]; 0.075 mg/kg SC, 15 minutes, 0.075 mg/kg): 76.5% and 55.8%
- IPA of the individual participants not achieving the BED ([2]; 0.075 mg/kg SC, 30 minutes postdose, 0.075 mg/kg): 68.6% and 73.1%
- whole blood level of RUC‐4, group mean excluding the outlying participant ([3]; 5 minutes): 26.8 ± 26.5 ng/mL
- whole blood level of RUC‐4, one CAD participant with much higher levels ([3]; 5 minutes): 384 ng/mL
- whole blood level of RUC‐4, group mean excluding the outlying participant ([3]; 15 minutes): 74.3 ± 38.6 ng/mL
- whole blood level of RUC‐4, one CAD participant with much higher levels ([3]; 15 minutes): > 500 ng/mL
- whole blood level of RUC‐4, group mean excluding the outlying participant ([3]; 30 minutes): 71.3 ± 30.5 ng/mL
- whole blood level of RUC‐4, one CAD participant with much higher levels ([3]; 30 minutes): 307 ng/mL
- whole blood level of RUC‐4, group mean excluding the outlying participant ([3]; 60 minutes): 40.3 ± 7.3 ng/mL
- whole blood level of RUC‐4, one CAD participant with much higher levels ([3]; 60 minutes): 131 ng/mL
- IC50, geometric mean ([4]; cohort with aspirin): 0.0338 µg/mL (≈ 0.0875 µM)
- IC50, geometric mean ([4]; cohort without aspirin): 0.0342 µg/mL (≈ 0.0885 µM)
- gamma (coefficient) ([4]; sigmoidal Emax model): 1.31
- IC50 ([4]; with aspirin): 0.0347 ± 0.0079 µg/mL (≈ 0.0898 µM)
- IC50 ([4]; without aspirin): 0.0348 ± 0.0067 µg/mL (≈ 0.0901 µM)
- Vp/F (apparent peripheral volume of distribution), geometric mean ([5]; SC, All Subjects): 221 L
- effect of aspirin on RUC‐4 pharmacokinetics or pharmacodynamics ([5]; pharmacokinetic and pharmacodynamic models, covariate aspirin): did not significantly affect
- platelet inhibition (high‐grade) [6, 14]: > 80%
- time to onset of high-grade platelet inhibition [6, 14]: < 15 min
- time within which platelet inhibition largely resolved [6, 14]: ≤ 2 h
- time to peak of blood drug levels and platelet inhibition ([6]; subcutaneous administration): ≤ 15 min
- time to onset of high-grade inhibition of platelet aggregation ([6]; subcutaneous, 20 μmol/L of ADP): < 15 min
- time to return of IPA toward baseline ([6]; subcutaneous, 20 μmol/L of ADP): ≤ 2 h
- inhibition of platelet aggregation (high‐grade) ([6]; subcutaneous, 20 μmol/L of ADP, across the study populations): > 80%
- adverse events leading to study drug discontinuation [7]: none leading to study drug discontinuation
- drug‐related changes in laboratory values [7]: no drug‐related changes in laboratory values
- injection site reactions (including bruising), severity [7]: mild
- platelet counts during the course of treatment [7]: stable
- transient reduction in platelet count, single participant [7]: 120 000 /μL
- serious adverse events ([7]; SC 0.04-0.075 mg/kg): no serious adverse events; also recorded: No SAEs were observed
- bleeding events, number of patients ([7]; limited to the injection site): 3 patients
- severity of bleeding events ([7]; modified Bleeding Academic Research Consortium type 1): mild
- IPA of the one CAD participant with much higher whole blood levels ([8]; dose‐expansion group 0.075 mg/kg SC, 5, 15, 30, and 60 minutes time points): 100%
- IPA Mean (SD) ([8]; stable CAD on aspirin, 0.04 mg/kg SC, 0.04 mg/kg): 53.6%±17.0%
- IPA Mean (SD) ([8]; stable CAD on aspirin, 0.05 mg/kg SC, 0.05 mg/kg): 76.9%±10.6%
- IPA of the 1 participant who did not achieve the BED ([8]; stable CAD on aspirin, 15 minutes): 65.4%
- IPA of the 1 participant who did not achieve the BED ([8]; stable CAD on aspirin, 30 minutes): 86.5%
- participants achieving the BED [8, 15]: 5 of 6
- return of IPA toward baseline [8, 15]: ≤ 4 h
- participants achieving the BED ([8]; stable CAD on aspirin, 0.075 mg/kg SC, dose expansion, additional participants): 6 of the 12
- IPA mean±SD ([8]; stable CAD on aspirin, 0.075 mg/kg SC, high‐weight group, 15 minutes): 88.0%±14.4%
- IPA mean±SD ([8]; stable CAD on aspirin, 0.075 mg/kg SC, high‐weight group, 30 minutes): 85.4%±21.0
- IPA mean±SD ([8]; stable CAD on aspirin, 0.075 mg/kg SC, low‐weight group, 15 minutes): 63.2%±21.4%
- IPA mean±SD ([8]; stable CAD on aspirin, 0.075 mg/kg SC, low‐weight group, 30 minutes): 67.8%±14.7%
- No. of TESAEs ([9]; 0.05 mg/kg (n=6)): 0
- Patients reporting a TEAE of bruising at the injection site ([9]; 0.05 mg/kg (n=6)): 0 (0.0) n (%)
- Patients reporting a non‐AE bruising at the injection site event ([9]; 0.05 mg/kg (n=6)): 2 (33.3) n (%)
- Patients reporting at least 1 bleeding AE ([9]; 0.05 mg/kg (n=6)): 0 (0.0) n (%)
- Patients reporting at least 1 injection site reaction adverse event ([9]; 0.05 mg/kg (n=6)): 0 (0.0) n (%)
- Patients reporting at least 1 related TEAE with CTCAE grade ≥3 ([9]; 0.05 mg/kg (n=6)): 0 (0.0) n (%)
- non‐AE bruising at the injection site, Grade 1 ([9]; 0.05 mg/kg (n=6)): 2 (33.3) n (%)
- non‐AE bruising at the injection site, Grade 2 ([9]; 0.05 mg/kg (n=6)): 0 (0.0) n (%)
- No. of TESAEs ([9]; 0.075 mg/kg (n=6)): 0
- Patients reporting a TEAE of bruising at the injection site ([9]; 0.075 mg/kg (n=6)): 0 (0.0) n (%)
- Patients reporting a non‐AE bruising at the injection site event ([9]; 0.075 mg/kg (n=6)): 0 (0.0) n (%)
- Patients reporting at least 1 bleeding AE ([9]; 0.075 mg/kg (n=6)): 0 (0.0) n (%)
- Patients reporting at least 1 injection site reaction adverse event ([9]; 0.075 mg/kg (n=6)): 0 (0.0) n (%)
- Patients reporting at least 1 related TEAE with CTCAE grade ≥3 ([9]; 0.075 mg/kg (n=6)): 0 (0.0) n (%)
- non‐AE bruising at the injection site, Grade 1 ([9]; 0.075 mg/kg (n=6)): 0 (0.0) n (%)
- non‐AE bruising at the injection site, Grade 2 ([9]; 0.075 mg/kg (n=6)): 0 (0.0) n (%)
